Measured values reported in ChEMBL document CHEMBL4840327, “Identification and structure-activity relationship exploration of uracil-based benzoic acid and ester derivatives as novel dipeptidyl Peptidase-4 inhibitors for the treatment of type 2 diabetes mellitus” (Eur J Med Chem, 2021).

Experiments:
[1] = Cytotoxicity against human L02 cells assessed as cell viability at 20 uM measured after 48 hrs by MTT assay relative to control; format: cell-based; conditions: read-out: Activity
Method in brief: (§1)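 Log-phase hepatic LO2 cells seeded at 1 × 10^4 cells/well and exposed to compound or vehicle for 48 h. MTT (5 mg/mL in PBS) added for 4 h at 37 °C, 5% CO2; formazan dissolved in DMSO, absorbance read at 490 nm. Viability given as % of vehicle control; mean ± SD, n = 5.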

[2] = AUC (0 to infinity) in Sprague-Dawley rat at 3 mg/kg, iv measured after 48 hrs by LC-MS/MS analysis; format: ADME, organism-based; design: route intravenous, time 48 hrs, dose 3 mg/kg; conditions: in vivo
[3] = Metabolic stability in ICR mouse liver microsomes assessed as parent compound remaining at 0.1 uM incubated for 60 mins in presence of NADPH by LC-MS/MS analysis; format: ADME, Microsome; conditions: read-out: Stability
Method in brief: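 ICR mouse liver microsomes (1 mg/mL) in 100 mM Tris pH 7.4 with 10 mM MgCl2, preincubated 5 min at 37 °C. Incubated 0–60 min at 37 °C with compound at 0.1 µM final. Quench with ice-cold methanol with 0.5% formic acid, centrifuge, LC-MS/MS. No-microsome controls run; all in duplicate.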

[4] = Cytotoxicity against human L02 cells assessed as cell viability up to 100 uM measured after 48 hrs by MTT assay relative to control; format: cell-based; conditions: read-out: Activity; method in brief: as §1
[5] = Cmax in Sprague-Dawley rat at 3 mg/kg, iv measured after 48 hrs by LC-MS/MS analysis; format: ADME, organism-based; design: route intravenous, dose 3 mg/kg, time 48 hrs; conditions: in vivo
Dipeptidyl peptidase 8 = Dipeptidyl peptidase 8 (Homo sapiens, UniProt Q6V1X1); assay: Inhibition of human recombinant DPP8 using Gly-Pro-AMC as substrate preincubated for 15 mins followed by substrate addition and measured for 20 mins by fluorescence based microplate reader assay
[6] = Metabolic stability in Sprague-Dawley rat plasma assessed as parent compound remaining at 1 uM incubated for 120 mins by LC-MS/MS analysis; format: ADME, cell-free; conditions: read-out: Stability
Method in brief: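 SD rat plasma incubated with compound for 120 min. Supernatant analysed by LC-MS/MS; remaining % = (C120/C0) × 100. Values come from two independent experiments.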

[7] = Half life in Sprague-Dawley rat at 3 mg/kg, iv measured after 48 hrs by LC-MS/MS analysis; format: ADME, organism-based; conditions: in vivo
Dipeptidyl peptidase 9 = Dipeptidyl peptidase 9 (Homo sapiens, UniProt Q86TI2); assay: Inhibition of human recombinant DPP9 using Gly-Pro-AMC as substrate preincubated for 15 mins followed by substrate addition and measured for 20 mins by fluorescence based microplate reader assay
[8] = Clearance in Sprague-Dawley rat at 3 mg/kg, iv measured after 48 hrs by LC-MS/MS analysis; format: ADME, organism-based; conditions: in vivo
Dipeptidyl peptidase 4 = Dipeptidyl peptidase 4 (Homo sapiens, UniProt P27487); assay: Inhibition of human recombinant DPP4 using Gly-Pro-AMC as substrate preincubated for 15 mins followed by substrate addition and measured for 20 mins by fluorescence based microplate reader assay
[9] = Clearance in Sprague-Dawley rat at 10 mg/kg, po measured after 48 hrs by LC-MS/MS analysis; format: ADME, organism-based; conditions: in vivo
[10] = Half life in Sprague-Dawley rat at 10 mg/kg, po measured after 48 hrs by LC-MS/MS analysis; format: ADME, organism-based; conditions: in vivo
[11] = Cmax in Sprague-Dawley rat at 10 mg/kg, po measured after 48 hrs by LC-MS/MS analysis; format: ADME, organism-based; design: route oral, dose 10 mg/kg, time 48 hrs; conditions: in vivo
[12] = Tmax in Sprague-Dawley rat at 10 mg/kg, po measured after 48 hrs by LC-MS/MS analysis; format: ADME, organism-based; conditions: in vivo
[13] = molecular target: Dipeptidyl peptidase 4 (Rattus norvegicus) (UniProt P14740); assay: In vivo inhibition of DPP4 in Sprague-Dawley rat plasma at 10 mg/kg, po via gavage using Gly-Pro-AMC as substrate measured after 30 mins relative to control; format: functional, organism-based
Method in brief: (§2)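 Male SD rats (n = 3/group), fasted overnight, gavaged with 10 mg/kg in distilled water or vehicle. Heparinized orbital blood taken at 0–48 h; plasma stored −20 °C. Plasma mixed with 125 µM Gly-Pro-AMC in 100 mM HEPES pH 7.5, 0.1 mg/mL BSA; AMC release followed 10 min at 37 °C (ex 360/em 460 nm). Rate expressed as % of vehicle-sample rate.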

[14] = AUC (0 to infinity) in Sprague-Dawley rat at 10 mg/kg, po measured after 48 hrs by LC-MS/MS analysis; format: ADME, organism-based; design: route oral, dose 10 mg/kg, time 48 hrs; conditions: in vivo
[15] = molecular target: Dipeptidyl peptidase 4 (Rattus norvegicus) (UniProt P14740); assay: In vivo inhibition of DPP4 in Sprague-Dawley rat plasma at 10 mg/kg, po via gavage using Gly-Pro-AMC as substrate measured after 12 hrs relative to control; format: functional, organism-based; method in brief: as §2
Mus musculus [16] = assay: Antidiabetic activity in C57BL/6 db/db mouse assessed as reduction in blood glucose AUC (0 to 120 mins) at 10 mg/kg, po administered once daily for 4 weeks followed by 12 hrs fasting and subsequent glucose challenge and measured up to 120 mins by glucometer relative to control; format: functional; design: scale not given: the % may be the effect or the level left
Method in brief: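 Male db/db mice (10 weeks old), grouped by nonfasting and 12 h fasting glucose and body weight, n = 8 per group, lean littermates as lean control. Oral dosing in water once daily for 4 weeks. Then 12 h fast, oral glucose 1.5 g/kg, glucometer readings at 0, 15, 30, 60 and 120 min.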

Mus musculus [17] = assay: Hypoglycemic activity in ICR mouse assessed as reduction in glucose secretion at 10 mg/kg, po via gavage administered as single dose pretreated with compound followed by glucose challenge measured after 120 mins relative to control; format: functional; design: scale not given: the % may be the effect or the level left; conditions: 2 h
Method in brief: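 Male ICR mice (6–7 weeks), overnight fasted, n = 8/group. Single gavage dose in water (vehicle: water). Tail-tip blood glucose by glucometer. Oral glucose 3 g/kg given 60 min after treatment (t = 0), and readings taken up to 120 min.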

[18] = molecular target: Dipeptidyl peptidase 4 (Rattus norvegicus) (UniProt P14740); assay: In vivo inhibition of DPP4 in Sprague-Dawley rat plasma at 10 mg/kg, po via gavage using Gly-Pro-AMC as substrate measured after 24 hrs relative to control; format: functional, organism-based; method in brief: as §2
Mus musculus [19] = assay: Hypoglycemic activity in overnight fasted C57BL/6 db/db mouse reduction in blood glucose AUC (0 to 120 mins) at 10 mg/kg, po pretreated with compound for 30 mins followed by oral glucose challenge and measured up to 120 mins by glucometer relative to control; format: functional; design: scale not given: the % may be the effect or the level left; conditions: time min <=150
Method in brief: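 Male C57BL/6 db/db mice (6–8 weeks, 22 ± 2 g), overnight fasted, n = 6 per group. Oral dosing in water (vehicle: water), then oral glucose 2 g/kg 30 min later. Tail-bleed glucose by glucometer predose and at 0, 15, 30, 60 and 120 min after the load.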

Sequence of Dipeptidyl peptidase 4 (Rattus norvegicus) (P14740 whole entry, looked up): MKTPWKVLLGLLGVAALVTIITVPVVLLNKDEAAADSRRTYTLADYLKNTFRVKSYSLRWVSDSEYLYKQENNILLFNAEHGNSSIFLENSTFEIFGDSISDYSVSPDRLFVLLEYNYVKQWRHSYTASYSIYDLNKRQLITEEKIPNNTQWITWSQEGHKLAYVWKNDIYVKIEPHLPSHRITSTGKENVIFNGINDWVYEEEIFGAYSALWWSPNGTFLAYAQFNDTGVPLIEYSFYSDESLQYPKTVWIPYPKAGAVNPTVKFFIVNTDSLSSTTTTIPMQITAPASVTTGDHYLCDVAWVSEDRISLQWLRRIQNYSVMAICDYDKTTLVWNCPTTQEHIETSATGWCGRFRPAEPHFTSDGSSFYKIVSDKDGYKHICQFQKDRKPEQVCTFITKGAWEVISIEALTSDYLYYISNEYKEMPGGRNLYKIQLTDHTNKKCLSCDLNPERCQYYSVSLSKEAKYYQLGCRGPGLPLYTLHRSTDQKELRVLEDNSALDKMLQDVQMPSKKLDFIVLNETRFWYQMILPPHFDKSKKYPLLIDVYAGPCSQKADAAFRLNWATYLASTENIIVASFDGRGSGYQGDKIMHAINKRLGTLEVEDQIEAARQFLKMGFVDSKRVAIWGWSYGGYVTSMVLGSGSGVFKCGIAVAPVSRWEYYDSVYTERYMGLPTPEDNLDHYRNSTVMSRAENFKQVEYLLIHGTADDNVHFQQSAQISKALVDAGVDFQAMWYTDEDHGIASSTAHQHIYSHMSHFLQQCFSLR
Sequence of Dipeptidyl peptidase 8 (Q6V1X1 whole entry): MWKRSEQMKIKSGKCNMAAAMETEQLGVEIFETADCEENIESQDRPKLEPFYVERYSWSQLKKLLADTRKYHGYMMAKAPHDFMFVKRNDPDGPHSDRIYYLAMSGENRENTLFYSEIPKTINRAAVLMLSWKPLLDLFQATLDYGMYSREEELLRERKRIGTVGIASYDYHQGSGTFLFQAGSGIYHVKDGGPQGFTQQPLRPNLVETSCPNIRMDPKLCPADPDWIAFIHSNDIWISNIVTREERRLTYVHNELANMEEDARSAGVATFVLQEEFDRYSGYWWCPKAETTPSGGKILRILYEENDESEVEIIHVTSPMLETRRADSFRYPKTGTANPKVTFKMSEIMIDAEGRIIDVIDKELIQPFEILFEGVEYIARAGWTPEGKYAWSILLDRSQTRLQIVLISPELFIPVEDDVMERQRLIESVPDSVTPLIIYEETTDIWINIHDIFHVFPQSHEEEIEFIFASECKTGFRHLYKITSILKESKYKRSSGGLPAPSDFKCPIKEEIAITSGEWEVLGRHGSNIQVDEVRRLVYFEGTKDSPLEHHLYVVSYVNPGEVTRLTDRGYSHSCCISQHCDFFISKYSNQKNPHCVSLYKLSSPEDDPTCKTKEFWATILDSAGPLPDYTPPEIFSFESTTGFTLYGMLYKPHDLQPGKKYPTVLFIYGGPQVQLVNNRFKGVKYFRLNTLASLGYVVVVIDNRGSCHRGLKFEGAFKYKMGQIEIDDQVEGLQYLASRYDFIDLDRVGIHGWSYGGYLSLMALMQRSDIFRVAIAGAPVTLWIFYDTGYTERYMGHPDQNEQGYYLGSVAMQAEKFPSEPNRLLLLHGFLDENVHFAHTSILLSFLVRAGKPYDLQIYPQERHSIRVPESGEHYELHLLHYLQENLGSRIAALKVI
Sequence of Dipeptidyl peptidase 9 (Q86TI2 whole entry): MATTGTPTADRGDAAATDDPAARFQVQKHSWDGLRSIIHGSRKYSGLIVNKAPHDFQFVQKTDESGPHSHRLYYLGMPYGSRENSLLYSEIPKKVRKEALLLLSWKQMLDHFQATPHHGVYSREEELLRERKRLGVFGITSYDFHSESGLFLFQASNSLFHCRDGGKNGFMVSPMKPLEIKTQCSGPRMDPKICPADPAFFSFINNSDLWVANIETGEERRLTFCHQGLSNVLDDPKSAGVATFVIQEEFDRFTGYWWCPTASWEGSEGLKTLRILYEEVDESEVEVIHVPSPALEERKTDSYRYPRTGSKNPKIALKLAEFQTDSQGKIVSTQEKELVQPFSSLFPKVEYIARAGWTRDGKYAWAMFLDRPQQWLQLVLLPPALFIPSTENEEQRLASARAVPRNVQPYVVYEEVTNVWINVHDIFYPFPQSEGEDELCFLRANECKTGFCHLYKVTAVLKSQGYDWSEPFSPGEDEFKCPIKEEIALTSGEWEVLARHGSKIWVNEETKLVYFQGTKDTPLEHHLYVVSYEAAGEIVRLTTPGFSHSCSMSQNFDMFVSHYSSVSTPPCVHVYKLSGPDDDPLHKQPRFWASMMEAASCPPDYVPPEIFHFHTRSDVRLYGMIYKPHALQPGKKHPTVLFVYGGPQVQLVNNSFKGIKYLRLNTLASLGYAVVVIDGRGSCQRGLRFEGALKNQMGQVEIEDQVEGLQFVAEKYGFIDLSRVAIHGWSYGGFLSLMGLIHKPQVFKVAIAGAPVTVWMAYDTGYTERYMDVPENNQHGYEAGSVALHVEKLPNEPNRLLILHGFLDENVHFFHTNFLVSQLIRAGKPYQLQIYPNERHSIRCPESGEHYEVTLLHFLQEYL
Sequence of Dipeptidyl peptidase 4 (P27487 whole entry): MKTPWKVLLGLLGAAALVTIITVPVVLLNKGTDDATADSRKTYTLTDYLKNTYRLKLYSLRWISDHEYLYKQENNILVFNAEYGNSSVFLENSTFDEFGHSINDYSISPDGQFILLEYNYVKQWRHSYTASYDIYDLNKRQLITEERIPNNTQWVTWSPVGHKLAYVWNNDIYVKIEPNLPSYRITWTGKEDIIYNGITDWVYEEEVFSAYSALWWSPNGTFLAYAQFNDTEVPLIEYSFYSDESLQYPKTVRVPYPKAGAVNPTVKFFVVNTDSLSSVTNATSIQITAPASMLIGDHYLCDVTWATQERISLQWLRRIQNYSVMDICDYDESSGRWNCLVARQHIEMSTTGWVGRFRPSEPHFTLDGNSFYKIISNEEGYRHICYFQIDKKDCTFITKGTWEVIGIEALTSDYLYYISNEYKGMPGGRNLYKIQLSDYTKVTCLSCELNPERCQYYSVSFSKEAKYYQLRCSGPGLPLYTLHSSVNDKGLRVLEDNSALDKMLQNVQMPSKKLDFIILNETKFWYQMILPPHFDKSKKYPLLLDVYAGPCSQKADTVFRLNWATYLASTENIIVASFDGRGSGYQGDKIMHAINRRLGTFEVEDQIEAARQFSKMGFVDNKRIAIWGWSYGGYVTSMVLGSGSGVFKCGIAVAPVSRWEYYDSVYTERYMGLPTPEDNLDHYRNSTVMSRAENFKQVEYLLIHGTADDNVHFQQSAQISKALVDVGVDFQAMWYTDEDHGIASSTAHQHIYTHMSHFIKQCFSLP

For `COc1cccc2c1C(=O)c1c(O)c3c(c(O)c1C2=O)C[C@@](O)(C(=O)CO)C[C@@H]3O[C@H]1C[C@H](N)[C@H](O)[C@H](C)O1` [DOXORUBICIN], the viability at 48 h, 20 µM [1] was 25%.
In the case of `CC#CCn1c(N2CCC[C@@H](N)C2)cc(=O)n(Cc2cc(C(=O)O)ccc2Cl)c1=O`, the AUC [2] is reported as 8272.25 ng·h/mL, the remaining at 1 h, 0.1 µM [3] is reported as 106% and the viability at 48 h [4] is reported as > 95%. For the same compound, the Cmax [5] was 25700 ng/mL, the IC50 (Dipeptidyl peptidase 8) was > 100 µM and the remaining at 2 h, 1 µM [6] was 103%. The half-life [7] was 54.6 min, the IC50 (Dipeptidyl peptidase 9) was > 100 µM and the CL [8] was 64.8 mL/min/kg.
With `CC#CCn1c(N2CCC[C@@H](N)C2)cc(=O)n(Cc2cccc(C(=O)OC)c2F)c1=O` the IC50 (Dipeptidyl peptidase 8) was > 100 µM and the IC50 (Dipeptidyl peptidase 9) was > 100 µM.
For `CC#CCn1c(N2CCC[C@@H](N)C2)cc(=O)n(Cc2cccc(C(=O)O)c2F)c1=O`, the IC50 (Dipeptidyl peptidase 4) was > 1 µM.
With `CC#CCn1c(N2CCC[C@@H](N)C2)cc(=O)n(Cc2cc(Br)cc(C(=O)OC)c2)c1=O` the IC50 (Dipeptidyl peptidase 8) was > 100 µM and the IC50 (Dipeptidyl peptidase 9) was > 100 µM.
With `CC#CCn1c(N2CCC[C@@H](N)C2)cc(=O)n(Cc2cccc(C(=O)OC)c2Br)c1=O` the IC50 (Dipeptidyl peptidase 8) was > 100 µM and the IC50 (Dipeptidyl peptidase 9) was > 100 µM.
For `CC#CCn1c(N2CCC[C@@H](N)C2)cc(=O)n(Cc2cc(C(=O)OC)ccc2Cl)c1=O`, the CL/F [9] was 9.17 mL/min/kg, the remaining at 1 h, 0.1 µM [3] was 34.4% and the half-life [10] was 146 min. For the same compound, the Cmax [11] was 3190 ng/mL, the viability at 48 h [4] was > 95% and the Tmax [12] was 22.8 min. For the same compound, the IC50 (Dipeptidyl peptidase 8) was > 100 µM, the inhibition [13] was 90% and the remaining at 2 h, 1 µM [6] was 64.1%. The IC50 (Dipeptidyl peptidase 9) was > 100 µM, the AUC(0-inf) [14] was 26800 ng·h/mL and the inhibition [15] was > 70%.
For `CC#CCn1c(N2CCC[C@@H](N)C2)cc(=O)n(Cc2cc(Br)cc(C(=O)O)c2)c1=O`, the IC50 (Dipeptidyl peptidase 8) was > 100 µM and the IC50 (Dipeptidyl peptidase 9) was > 100 µM.
In the case of `CC#CCn1c(N2CCC[C@@H](N)C2)cc(=O)n(Cc2cccc(C(=O)O)c2Br)c1=O`, the IC50 (Dipeptidyl peptidase 4) is reported as > 1 µM.
`Cn1c(=O)cc(N2CCC[C@@H](N)C2)n(Cc2ccccc2C#N)c1=O` [ALOGLIPTIN] gave an Activity (Mus musculus [16]) of 16.7%, an Activity (Mus musculus [17]) of 12.4% and an inhibition [18] of 45%. For the same compound, the Activity (Mus musculus [19]) was 40.1%.
